The source made the active and inactive calls. The rule behind the calls is not given here.
Legend:
[1] = target: Integrin alpha-V/beta-3 (Homo sapiens, UniProt P05106+P06756); assay: Inhibition of integrin alphavbeta3 mediated cell adhesion of human M21 cells to vitronectin; type: cell-based
Outline: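 Non-tissue-culture plastic 96-well plates were coated overnight with 2 µg/ml vitronectin. M21 cells were seeded with or without graded compound concentrations and allowed to adhere for 1 h at 37 °C. Adherent cells were fixed and stained, and the plates were read at 570 nm. Inhibition was calculated with compound-free wells as 100% adhesion.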

[2] = system: M21; assay: Inhibition of human M21 cell migration at 7.5 uM after 16 hrs by scrape motility assay; type: functional; details: M21, 16 h
Outline: (§1)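 Scrape motility assay with M21 melanoma cells on vitronectin-coated plates, treated with compound at 7.5, 15.0 or 30.0 µM. Migration distance was measured by phase-contrast microscopy at 8 h or 16 h. Percent inhibition was taken against untreated cells. Means ± SD of nine determinations from three independent experiments.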

[3] = system: M21; assay: Inhibition of human M21 cell migration at 15 uM after 16 hrs by scrape motility assay; type: functional; details: M21, 16 h; outline: as §1
[4] = system: M21; assay: Inhibition of human M21 cell migration after 8 hrs at 7.5 uM by scrape motility assay; type: functional; details: M21, 8 h; outline: as §1
[5] = system: HUVEC; assay: Inhibition of bFGF-induced capillary-like structure formation in HUVECs at 30 uM after 6 hrs; type: functional, cell-based; details: Homo sapiens
Outline: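 HUVECs in ECM gel stimulated with 100 ng/ml bFGF, with or without compound, for 6 h. PBS served as the unstimulated control. Capillary-like structures were viewed by phase-contrast microscopy.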

[6] = system: M21; assay: Inhibition of human M21 cell migration assessed by measuring migration distance after 8 hrs at 30 uM by scrape motility assay; type: functional; outline: as §1
[7] = system: M21; assay: Inhibition of human M21 cell migration at 30 uM after 16 hrs by scrape motility assay; type: functional; details: M21, 16 h; outline: as §1
[8] = system: M21; assay: Inhibition of human M21 cell migration after 8 hrs at 15 uM by scrape motility assay; type: functional; details: M21, 8 h; outline: as §1
[9] = system: M21; assay: Inhibition of human M21 cell migration assessed by measuring migration distance after 16 hrs at 15 uM by scrape motility assay; type: functional; outline: as §1
[10] = system: M21; assay: Inhibition of human M21 cell migration after 8 hrs at 30 uM by scrape motility assay; type: functional; details: M21, 8 h; outline: as §1
[11] = system: M21; assay: Inhibition of human M21 cell migration assessed by measuring migration distance after 8 hrs at 15 uM by scrape motility assay; type: functional; outline: as §1
[12] = system: M21; assay: Inhibition of human M21 cell migration assessed by measuring migration distance after 16 hrs at 30 uM by scrape motility assay; type: functional; outline: as §1
[13] = system: M21; assay: Inhibition of human M21 cell migration assessed by measuring migration distance after 16 hrs at 7.5 uM by scrape motility assay; type: functional; outline: as §1
[14] = system: M21; assay: Inhibition of human M21 cell migration assessed by measuring migration distance after 8 hrs at 7.5 uM by scrape motility assay; type: functional; outline: as §1

Chain of Integrin alpha-V/beta-3 (P05106 27-788 limits assumed): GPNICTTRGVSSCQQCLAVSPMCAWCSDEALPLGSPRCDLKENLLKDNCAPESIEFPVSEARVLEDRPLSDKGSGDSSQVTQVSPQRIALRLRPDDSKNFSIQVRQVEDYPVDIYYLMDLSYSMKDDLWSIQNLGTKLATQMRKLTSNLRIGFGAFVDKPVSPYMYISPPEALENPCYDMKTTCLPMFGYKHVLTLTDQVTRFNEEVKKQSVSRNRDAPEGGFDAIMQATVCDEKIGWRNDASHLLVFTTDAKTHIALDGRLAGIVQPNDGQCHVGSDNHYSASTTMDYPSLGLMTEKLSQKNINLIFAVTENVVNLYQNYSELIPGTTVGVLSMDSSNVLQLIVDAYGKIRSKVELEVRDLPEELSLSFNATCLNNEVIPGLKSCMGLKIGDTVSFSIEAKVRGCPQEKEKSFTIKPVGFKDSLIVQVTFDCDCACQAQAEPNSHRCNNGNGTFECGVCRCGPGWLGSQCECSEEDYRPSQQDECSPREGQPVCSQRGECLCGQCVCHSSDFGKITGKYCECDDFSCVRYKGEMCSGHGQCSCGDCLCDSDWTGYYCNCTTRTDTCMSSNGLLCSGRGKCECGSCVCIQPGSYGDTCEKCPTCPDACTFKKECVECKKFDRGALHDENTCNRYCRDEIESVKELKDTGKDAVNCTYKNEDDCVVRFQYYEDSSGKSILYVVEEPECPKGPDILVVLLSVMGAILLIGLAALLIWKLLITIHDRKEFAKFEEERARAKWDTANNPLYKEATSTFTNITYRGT
Chain of Integrin alpha-V/beta-3 (P06756 31-889 limits assumed): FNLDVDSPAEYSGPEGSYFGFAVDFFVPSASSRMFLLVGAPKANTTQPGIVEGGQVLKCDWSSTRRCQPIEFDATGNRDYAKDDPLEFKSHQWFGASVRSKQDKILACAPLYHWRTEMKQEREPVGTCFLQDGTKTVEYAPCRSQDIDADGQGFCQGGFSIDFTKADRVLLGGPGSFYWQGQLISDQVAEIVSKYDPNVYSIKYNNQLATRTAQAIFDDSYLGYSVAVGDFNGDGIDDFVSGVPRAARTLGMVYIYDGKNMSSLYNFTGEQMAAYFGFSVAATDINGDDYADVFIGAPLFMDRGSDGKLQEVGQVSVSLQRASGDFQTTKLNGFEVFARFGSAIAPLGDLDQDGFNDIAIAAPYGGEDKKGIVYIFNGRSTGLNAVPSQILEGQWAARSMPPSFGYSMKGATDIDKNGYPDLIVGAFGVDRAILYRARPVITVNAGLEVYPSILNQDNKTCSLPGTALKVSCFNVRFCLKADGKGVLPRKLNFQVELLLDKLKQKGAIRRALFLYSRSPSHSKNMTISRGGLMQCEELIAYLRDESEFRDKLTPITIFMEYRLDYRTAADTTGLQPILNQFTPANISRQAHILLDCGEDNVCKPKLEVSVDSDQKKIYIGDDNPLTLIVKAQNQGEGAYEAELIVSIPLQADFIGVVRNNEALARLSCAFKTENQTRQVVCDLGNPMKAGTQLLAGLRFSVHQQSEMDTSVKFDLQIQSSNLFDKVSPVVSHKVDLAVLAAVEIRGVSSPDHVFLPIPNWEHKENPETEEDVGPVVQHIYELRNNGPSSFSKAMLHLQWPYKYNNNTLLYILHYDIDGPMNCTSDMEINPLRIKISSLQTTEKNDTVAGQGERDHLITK
Chain of Integrin alpha-V/beta-3 (P06756 891-1048 limits assumed): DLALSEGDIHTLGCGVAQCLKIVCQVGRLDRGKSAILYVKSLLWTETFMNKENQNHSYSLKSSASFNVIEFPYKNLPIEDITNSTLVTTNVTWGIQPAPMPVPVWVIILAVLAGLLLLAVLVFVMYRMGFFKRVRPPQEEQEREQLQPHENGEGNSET

SMILES	IC50 [1] [µM]	further results
Cc1ccc(Cl)cc1N=C(N)N=C(N)N	> 200	–
N=C(N)NC(=N)Nc1cc(C(F)(F)F)ccc1Cl	127	–
CCOC(=O)c1cccc(N=C(N)N=C(N)N)c1	> 200	–
CSc1ccccc1N=C(N)N=C(N)N	> 200	–
COc1cc(NS(=O)(=O)c2ccc(NC(=O)COc3ccc(Cl)cc3Cl)cc2)nc(OC)n1	137	–
N=C(N)NC(=N)Nc1ccc(Cl)cc1 [4-CHLOROPHENYLBIGUANIDE]	149	–
CSc1cccc(NC(=N)NC(=N)N)c1	> 200	–
Cn1cnnc1SCC(=O)Nc1ccc(-c2nc3ccc(NC(=O)CSc4nncn4C)cc3o2)c(O)c1	162	–
N=C(N)NC(=N)Nc1cccc(Cl)c1	191	–
N=C(N)NC(=N)Nc1ccccc1Cl	> 200	–
N=C(N)NC(=N)Nc1ccccc1 [PHENYL BIGUANIDE]	> 200	–
NC(N)=NC(N)=Nc1ccc(SC(F)F)cc1	178	–
COc1cc(/C=C2\C(=O)N(c3ccc(C(=O)O)cc3)N=C2C)ccc1OC(=O)c1ccccc1	143	–
O=C(Nc1ccccc1C(=O)O)c1ccc(N2C(=O)c3ccc(Oc4ccc([N+](=O)[O-])cc4)cc3C2=O)cc1	180	–
CCOc1cc(/C=c2\sc3nc4c(C)cccc4n3c2=O)cc(Br)c1OCC(=O)O	132	–
CCOc1ccccc1N=C(N)N=C(N)N	> 200	–

Now those with a lower IC50 [1], led by results:

IC50 [1] [µM]	SMILES	further results
101	N=C(N)NC(=N)Nc1ccc(SC(F)(F)F)cc1	–
100	NC(N)=NC(N)=Nc1cc(Cl)ccc1Cl	–
97.3	N=C(N)NC(=N)Nc1ccc(F)c(Cl)c1	–
87.3	N=C(N)NC(=N)Nc1cccc(Cl)c1Cl	–
66.9	N=C(N)NC(=N)Nc1ccc(Cl)cc1Cl	–
53.5	COc1cc(NS(=O)(=O)c2ccc(N/C=C3\C(=O)N(c4ccc(I)cc4)N=C3C)cc2)nc(OC)n1	–
39.5	N=C(N)NC(=N)Nc1cc(C(F)(F)F)cc(C(F)(F)F)c1	–
38.5	N=C(N)NC(=N)Nc1ccc(Cl)c(Cl)c1	inhibition at 7.5 µM [2]: 39.5%; inhibition at 15 µM [3]: 67.4%; inhibition at 7.5 µM [4]: 9.1%; Activity [5]: Active; Activity [6]: 1.1 um; inhibition at 30 µM [7]: 86%; inhibition at 15 µM [8]: 73.1%; Activity [9]: 38.9 um; inhibition at 30 µM [10]: 96.4%; Activity [11]: 8.3 um; Activity [12]: 16.7 um; Activity [13]: 72.2 um; Activity [14]: 27.8 um
33.5	N=C(N)N=C(N)Nc1cc(Cl)cc(Cl)c1	–
